Results from ChEMBL document CHEMBL1127520, “N-omega-fluoroalkyl analogs of (1R)-2 beta-carbomethoxy-3 beta-(4-iodophenyl)-tropane (beta-CIT): radiotracers for positron emission tomography and single photon emission computed tomography imaging of dopamine transporters” (J Med Chem, 1994).

Key:
[1] = test system: Rattus norvegicus; test: The compound was evaluated for its behavioral activity i.e., locomotor arousal in rat for a dose of 1 mg/kg in time interval of 3 hours; assay type: functional
How it was run: (§1)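 Adult male Sprague-Dawley rats (150-200 g), 3-7 per group, given agent ip in saline containing DMSO; vehicle controls received saline/DMSO. Locomotion counted in an electronic activity monitor, reported as mean ± SEM counts/hour for 0-1, 1-2 and 2-3 h. Comparison by ANOVA, then post-hoc t tests against vehicle.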

[2] = test system: Rattus norvegicus; test: The compound was evaluated for its behavioral activity i.e., locomotor arousal in rat for a dose of 1 mg/kg in time interval of 2 hours; assay type: functional; how it was run: as §1
[3] = test system: Rattus norvegicus; test: The compound was evaluated for its behavioral activity i.e., locomotor arousal in rat for a dose of 1 mg/kg in time interval of 1 hour; assay type: functional; how it was run: as §1
[4] = target: Sodium-dependent dopamine transporter (Rattus norvegicus, UniProt P23977); test: Binding affinity for dopamine transporters in rat brain tissue.; assay type: tissue-based
How it was run: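 Crude membrane fraction from rat corpus striatum homogenate. Nonspecific binding defined with 30 μM methylphenidate. Each agent tested at six concentrations in duplicate. Concentration-inhibition curves computer-fit for IC50 ± SEM, converted to Ki = IC50/(1 + [L/Kd]).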

[5] = test system: Rattus norvegicus; test: The compound was evaluated for its behavioral activity i.e., locomotor arousal in rat for a dose of 3 mg/kg in time interval of 2 hours; assay type: functional; how it was run: as §1
[6] = test system: Rattus norvegicus; test: The compound was evaluated for its behavioral activity i.e., locomotor arousal in rat for a dose of 3 mg/kg in time interval of 3 hours; assay type: functional; how it was run: as §1
[7] = test system: Rattus norvegicus; test: The compound was evaluated for its behavioral activity i.e., locomotor arousal in rat for a dose of 0.3 mg/kg in time interval of 3 hours; assay type: functional; how it was run: as §1
[8] = test system: Rattus norvegicus; test: The compound was evaluated for its behavioral activity i.e., locomotor arousal in rat for a dose of 3 mg/kg in time interval of 1 hour; assay type: functional; how it was run: as §1
[9] = test system: Rattus norvegicus; test: The compound was evaluated for its behavioral activity i.e., locomotor arousal in rat for a dose of 0.3 mg/kg in time interval of 2 hours; assay type: functional; how it was run: as §1
[10] = test system: Rattus norvegicus; test: The compound was evaluated for its behavioral activity i.e., locomotor arousal in rat for a dose of 0.3 mg/kg in time interval of 1 hour; assay type: functional; how it was run: as §1
[11] = test system: Rattus norvegicus; test: The compound was evaluated for its behavioral activity i.e., locomotor arousal in rat for a dose of 1 mg/kg in time interval of 3 hours, expressed as mean =/- SEM activity; assay type: functional; how it was run: as §1

Chain of Sodium-dependent dopamine transporter (P23977 whole entry): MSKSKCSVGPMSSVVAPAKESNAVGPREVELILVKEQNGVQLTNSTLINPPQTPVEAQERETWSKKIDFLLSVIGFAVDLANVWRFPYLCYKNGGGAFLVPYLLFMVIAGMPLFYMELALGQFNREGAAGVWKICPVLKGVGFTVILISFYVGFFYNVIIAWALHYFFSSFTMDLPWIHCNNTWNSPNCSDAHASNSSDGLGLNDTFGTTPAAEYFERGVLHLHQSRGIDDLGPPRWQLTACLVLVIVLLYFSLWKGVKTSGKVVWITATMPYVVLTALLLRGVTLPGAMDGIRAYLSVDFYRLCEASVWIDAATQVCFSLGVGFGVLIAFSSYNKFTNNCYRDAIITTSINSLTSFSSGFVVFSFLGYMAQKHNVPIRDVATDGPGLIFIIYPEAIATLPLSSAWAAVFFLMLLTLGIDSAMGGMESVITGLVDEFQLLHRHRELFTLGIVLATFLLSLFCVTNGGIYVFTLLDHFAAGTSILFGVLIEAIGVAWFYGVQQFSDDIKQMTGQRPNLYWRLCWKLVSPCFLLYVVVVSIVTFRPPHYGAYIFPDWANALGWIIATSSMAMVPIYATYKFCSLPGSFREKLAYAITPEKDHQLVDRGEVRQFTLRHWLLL

COC(=O)[C@H]1C(c2ccc(I)cc2)C[C@H]2CCC1N2C (stereo partly drawn)
Count/h [1]: <9710 | Count/h [2]: <9990 | Count/h [3]: <6820 | Ki [4]: 1.4 nM

CC(C)OC(=O)[C@@H]1C2CC[C@H](C[C@@H]1c1ccc(I)cc1)N2CCF
Ki [4]: 4.4 nM

CC(C)OC(=O)[C@@H]1C2CC[C@H](C[C@@H]1c1ccc(I)cc1)N2CCCF
Ki [4]: 1.2 nM

COC(=O)[C@H]1C(c2ccc(I)cc2)C[C@H]2CCC1N2CCCF (stereo partly drawn)
Count/h [1]: <325 | Count/h [2]: <1071 | Count/h [5]: <2109 | Count/h [6]: <1410 | Count/h [7]: 210 | Count/h [8]: <3791 | Count/h [3]: <1943 | Ki [4]: 3.5 nM | Count/h [9]: 403 | Count/h [10]: 759

COC(=O)[C@H]1C(c2ccc(I)cc2)C[C@H]2CCC1N2CCF (stereo partly drawn)
Count/h [11]: <4400 | Count/h [2]: <4200 | Count/h [5]: <7796 | Count/h [6]: <7562 | Count/h [7]: <3459 | Count/h [8]: <6898 | Count/h [3]: <4180 | Ki [4]: 4 nM | Count/h [9]: <2945 | Count/h [10]: <2030

COC(=O)[C@@H]1C2CC[C@@H](C[C@@H]1OC(=O)c1ccccc1)N2C (single isomer, unassigned) [COCAINE]
Count/h [2]: <1960 | Count/h [5]: <712 | Count/h [8]: <15710 | Count/h [3]: <14940

(2S,5R)-8-(2-Fluoro-ethyl)-3-(4-trimethylstannanyl-phenyl)-8-aza-bicyclo[3.2.1]octane-2-carboxylic acid methyl ester
Ki [4]: > 10000 nM

(2S,5R)-8-(3-Fluoro-propyl)-3-(4-trimethylstannanyl-phenyl)-8-aza-bicyclo[3.2.1]octane-2-carboxylic acid isopropyl ester
Ki [4]: > 10000 nM

(2S,5R)-8-(3-Fluoro-propyl)-3-(4-trimethylstannanyl-phenyl)-8-aza-bicyclo[3.2.1]octane-2-carboxylic acid methyl ester
Ki [4]: > 10000 nM
